# Measured values from ChEMBL document CHEMBL1681705, “Optimisation of ITK inhibitors through successive iterative design cycles” (Bioorg Med Chem Lett, 2011).
# What was measured:
# [1] = target: Tyrosine-protein kinase Fyn (Homo sapiens) (UniProt P06241); test: Inhibition of Fyn at 1 uM
# Method in brief: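 Single-point profiling in a panel of 108 kinases. Each selected inhibitor was tested at two concentrations, 0.1 and 1.0 micromolar. Values are reported as inhibition at each concentration.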
# [2] = target: Serine/threonine-protein kinase SIK1 (Homo sapiens) (UniProt P57059); test: Inhibition of SIK at 1 uM
# Serine/threonine-protein kinase SIK1 (Homo sapiens), sequence (P57059 whole entry): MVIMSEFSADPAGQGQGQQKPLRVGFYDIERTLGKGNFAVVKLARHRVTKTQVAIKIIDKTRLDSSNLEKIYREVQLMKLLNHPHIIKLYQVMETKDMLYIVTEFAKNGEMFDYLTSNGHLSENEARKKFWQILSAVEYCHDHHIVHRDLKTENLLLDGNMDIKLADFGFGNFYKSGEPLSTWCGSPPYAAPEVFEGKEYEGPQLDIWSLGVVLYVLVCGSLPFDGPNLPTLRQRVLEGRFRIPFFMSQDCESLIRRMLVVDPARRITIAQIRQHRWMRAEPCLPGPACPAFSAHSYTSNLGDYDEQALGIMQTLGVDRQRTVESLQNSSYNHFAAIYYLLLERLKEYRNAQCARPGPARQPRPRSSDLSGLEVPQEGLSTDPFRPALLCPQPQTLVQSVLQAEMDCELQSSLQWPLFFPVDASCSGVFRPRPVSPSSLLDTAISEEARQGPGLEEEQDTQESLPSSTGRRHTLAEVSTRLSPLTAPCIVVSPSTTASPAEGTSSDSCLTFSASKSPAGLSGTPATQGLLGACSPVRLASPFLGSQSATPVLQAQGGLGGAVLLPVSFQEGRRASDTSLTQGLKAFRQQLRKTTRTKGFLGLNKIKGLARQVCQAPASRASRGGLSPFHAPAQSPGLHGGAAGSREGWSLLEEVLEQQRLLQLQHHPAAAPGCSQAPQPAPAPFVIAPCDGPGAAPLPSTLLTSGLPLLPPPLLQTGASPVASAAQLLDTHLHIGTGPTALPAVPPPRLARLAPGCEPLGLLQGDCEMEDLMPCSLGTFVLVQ
# [3] = target: Receptor-interacting serine/threonine-protein kinase 2 (Homo sapiens) (UniProt O43353); test: Inhibition of RIPK2 at 1 uM; values are per cent of control
# Receptor-interacting serine/threonine-protein kinase 2 (Homo sapiens), sequence (O43353 whole entry): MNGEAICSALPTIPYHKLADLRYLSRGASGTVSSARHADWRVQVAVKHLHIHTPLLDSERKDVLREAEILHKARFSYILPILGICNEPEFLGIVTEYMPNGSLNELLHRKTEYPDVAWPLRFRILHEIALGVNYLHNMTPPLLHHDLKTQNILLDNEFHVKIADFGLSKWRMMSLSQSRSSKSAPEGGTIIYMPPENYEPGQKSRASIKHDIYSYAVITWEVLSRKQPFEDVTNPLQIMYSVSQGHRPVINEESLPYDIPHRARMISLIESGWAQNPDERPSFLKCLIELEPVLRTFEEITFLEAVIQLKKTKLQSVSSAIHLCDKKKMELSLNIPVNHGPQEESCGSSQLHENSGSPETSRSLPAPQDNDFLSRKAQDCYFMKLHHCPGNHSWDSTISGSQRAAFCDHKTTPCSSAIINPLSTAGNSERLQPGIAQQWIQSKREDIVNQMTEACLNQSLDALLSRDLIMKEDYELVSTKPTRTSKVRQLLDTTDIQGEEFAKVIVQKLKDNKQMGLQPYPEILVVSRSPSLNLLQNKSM
# [4] = target: T1, Dual specificity mitogen-activated protein kinase kinase 6 (Homo sapiens) (UniProt P52564); test: Inhibition of MKK6 at 1 uM; values are per cent of control
# T1 sequence (whole entry): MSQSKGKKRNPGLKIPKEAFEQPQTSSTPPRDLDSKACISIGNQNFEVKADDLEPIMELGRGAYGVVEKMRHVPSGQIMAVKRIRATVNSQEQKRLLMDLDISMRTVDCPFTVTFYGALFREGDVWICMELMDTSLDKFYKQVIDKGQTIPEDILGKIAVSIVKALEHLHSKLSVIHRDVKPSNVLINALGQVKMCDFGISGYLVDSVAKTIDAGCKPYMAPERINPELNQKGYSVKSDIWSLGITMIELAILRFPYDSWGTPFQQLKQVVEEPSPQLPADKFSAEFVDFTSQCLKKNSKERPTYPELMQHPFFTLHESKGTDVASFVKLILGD
# [5] = target: T2, Cytoplasmic tyrosine-protein kinase BMX (Homo sapiens) (UniProt P51813); test: Inhibition of Bmx at 1 uM; values are per cent of control
# T2 sequence (whole entry): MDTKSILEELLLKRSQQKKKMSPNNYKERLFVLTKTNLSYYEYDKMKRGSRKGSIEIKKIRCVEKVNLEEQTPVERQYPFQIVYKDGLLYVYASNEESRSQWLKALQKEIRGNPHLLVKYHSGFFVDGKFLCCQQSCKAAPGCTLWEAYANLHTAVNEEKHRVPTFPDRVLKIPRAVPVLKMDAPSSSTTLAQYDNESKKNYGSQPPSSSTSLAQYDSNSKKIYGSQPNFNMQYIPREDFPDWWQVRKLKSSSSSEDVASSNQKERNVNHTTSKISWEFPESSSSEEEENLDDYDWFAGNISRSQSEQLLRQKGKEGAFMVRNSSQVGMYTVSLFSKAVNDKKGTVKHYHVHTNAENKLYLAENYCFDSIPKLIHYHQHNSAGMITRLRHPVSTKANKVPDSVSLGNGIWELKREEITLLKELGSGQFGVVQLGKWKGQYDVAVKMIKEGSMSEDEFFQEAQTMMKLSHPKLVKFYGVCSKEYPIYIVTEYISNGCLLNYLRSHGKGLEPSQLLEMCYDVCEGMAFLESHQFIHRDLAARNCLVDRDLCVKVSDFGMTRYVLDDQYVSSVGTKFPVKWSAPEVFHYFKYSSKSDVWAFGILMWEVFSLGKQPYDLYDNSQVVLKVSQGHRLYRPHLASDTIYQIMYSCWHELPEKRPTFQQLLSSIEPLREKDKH
# [6] = target: ALK tyrosine kinase receptor (Homo sapiens) (UniProt Q9UM73); test: Inhibition of ALK at 0.1 uM; values are per cent of control
# ALK tyrosine kinase receptor (Homo sapiens), sequence (Q9UM73 19-1620 limits assumed): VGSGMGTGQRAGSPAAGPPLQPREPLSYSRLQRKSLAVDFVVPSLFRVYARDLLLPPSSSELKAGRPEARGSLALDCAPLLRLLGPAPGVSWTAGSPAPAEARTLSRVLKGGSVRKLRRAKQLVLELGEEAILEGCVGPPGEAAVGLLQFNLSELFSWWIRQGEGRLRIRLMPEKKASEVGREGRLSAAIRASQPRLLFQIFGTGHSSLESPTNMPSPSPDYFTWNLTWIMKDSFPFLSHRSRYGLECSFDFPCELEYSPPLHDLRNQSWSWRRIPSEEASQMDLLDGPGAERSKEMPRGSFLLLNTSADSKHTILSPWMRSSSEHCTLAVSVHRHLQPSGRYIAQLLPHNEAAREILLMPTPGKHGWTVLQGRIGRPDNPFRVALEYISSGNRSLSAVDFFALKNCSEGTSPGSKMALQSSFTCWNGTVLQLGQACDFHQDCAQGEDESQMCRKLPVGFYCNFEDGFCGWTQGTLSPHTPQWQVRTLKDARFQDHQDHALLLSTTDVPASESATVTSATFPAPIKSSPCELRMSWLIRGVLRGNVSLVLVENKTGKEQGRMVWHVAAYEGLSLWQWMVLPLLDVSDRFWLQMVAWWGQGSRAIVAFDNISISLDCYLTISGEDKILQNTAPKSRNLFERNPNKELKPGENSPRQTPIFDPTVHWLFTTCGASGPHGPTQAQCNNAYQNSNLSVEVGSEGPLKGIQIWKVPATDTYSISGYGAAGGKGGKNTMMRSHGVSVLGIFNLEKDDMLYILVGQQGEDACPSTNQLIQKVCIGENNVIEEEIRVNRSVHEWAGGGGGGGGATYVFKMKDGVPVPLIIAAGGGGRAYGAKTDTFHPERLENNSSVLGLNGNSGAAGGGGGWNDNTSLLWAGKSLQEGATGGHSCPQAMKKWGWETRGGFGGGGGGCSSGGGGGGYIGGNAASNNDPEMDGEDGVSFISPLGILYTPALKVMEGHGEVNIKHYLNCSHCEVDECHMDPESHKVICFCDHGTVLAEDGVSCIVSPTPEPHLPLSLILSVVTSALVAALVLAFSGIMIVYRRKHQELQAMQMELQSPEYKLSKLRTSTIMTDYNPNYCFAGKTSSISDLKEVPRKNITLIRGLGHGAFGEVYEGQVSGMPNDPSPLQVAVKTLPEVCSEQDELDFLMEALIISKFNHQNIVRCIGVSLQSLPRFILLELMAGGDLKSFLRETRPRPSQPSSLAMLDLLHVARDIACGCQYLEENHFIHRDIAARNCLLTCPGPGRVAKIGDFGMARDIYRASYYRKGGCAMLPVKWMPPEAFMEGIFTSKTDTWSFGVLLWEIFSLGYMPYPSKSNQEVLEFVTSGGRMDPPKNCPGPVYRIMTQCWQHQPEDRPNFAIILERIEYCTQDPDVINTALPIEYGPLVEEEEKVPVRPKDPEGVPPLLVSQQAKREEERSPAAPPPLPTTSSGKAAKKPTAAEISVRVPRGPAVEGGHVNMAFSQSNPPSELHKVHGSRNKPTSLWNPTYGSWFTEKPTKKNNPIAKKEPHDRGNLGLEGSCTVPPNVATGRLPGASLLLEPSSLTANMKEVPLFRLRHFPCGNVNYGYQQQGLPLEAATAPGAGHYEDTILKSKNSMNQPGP
# [7] = target: T3, Inhibitor of nuclear factor kappa-B kinase subunit beta (Homo sapiens) (UniProt O14920); test: Inhibition of IKK-beta at 1 uM; values are per cent of control
# T3 sequence (whole entry): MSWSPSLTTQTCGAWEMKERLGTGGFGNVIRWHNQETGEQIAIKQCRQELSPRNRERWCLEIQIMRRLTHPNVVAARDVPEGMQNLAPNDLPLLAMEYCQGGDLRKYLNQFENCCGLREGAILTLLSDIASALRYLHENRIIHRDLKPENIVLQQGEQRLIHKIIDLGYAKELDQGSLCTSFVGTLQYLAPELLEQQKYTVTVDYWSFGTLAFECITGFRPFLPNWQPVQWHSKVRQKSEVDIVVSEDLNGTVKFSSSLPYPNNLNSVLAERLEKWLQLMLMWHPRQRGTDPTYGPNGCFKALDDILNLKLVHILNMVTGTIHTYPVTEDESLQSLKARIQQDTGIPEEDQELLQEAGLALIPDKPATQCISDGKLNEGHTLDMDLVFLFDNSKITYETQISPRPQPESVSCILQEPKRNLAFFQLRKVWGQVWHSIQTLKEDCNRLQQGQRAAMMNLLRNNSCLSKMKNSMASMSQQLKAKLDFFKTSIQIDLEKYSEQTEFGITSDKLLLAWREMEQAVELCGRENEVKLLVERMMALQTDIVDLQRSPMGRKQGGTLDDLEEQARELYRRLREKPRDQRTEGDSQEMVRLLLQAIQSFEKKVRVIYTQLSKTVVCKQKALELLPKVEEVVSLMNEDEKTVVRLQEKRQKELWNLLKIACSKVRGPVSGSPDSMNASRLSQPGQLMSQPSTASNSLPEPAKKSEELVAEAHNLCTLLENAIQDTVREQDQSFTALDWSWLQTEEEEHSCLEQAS
# [8] = target: Serine/threonine-protein kinase pim-2 (Homo sapiens) (UniProt Q9P1W9); test: Inhibition of Pim-2 at 1 uM; values are per cent of control
# Serine/threonine-protein kinase pim-2 (Homo sapiens), sequence (Q9P1W9 whole entry, looked up): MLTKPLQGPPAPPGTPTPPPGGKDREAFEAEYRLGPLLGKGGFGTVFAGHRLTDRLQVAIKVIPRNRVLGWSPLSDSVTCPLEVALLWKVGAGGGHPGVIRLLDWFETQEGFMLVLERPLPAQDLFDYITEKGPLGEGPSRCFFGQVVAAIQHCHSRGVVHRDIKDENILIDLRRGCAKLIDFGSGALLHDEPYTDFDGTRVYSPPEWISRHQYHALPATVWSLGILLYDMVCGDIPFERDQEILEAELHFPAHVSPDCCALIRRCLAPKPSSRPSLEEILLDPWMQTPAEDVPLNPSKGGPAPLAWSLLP
# [9] = target: Tyrosine-protein kinase JAK2 (Homo sapiens) (UniProt O60674); test: Inhibition of JAK2 at 0.1 uM; values are per cent of control
# [10] = target: MAP kinase-interacting serine/threonine-protein kinase 2 (Homo sapiens) (UniProt Q9HBH9); test: Inhibition of Mnk2 at 0.1 uM; values are per cent of control
# MAP kinase-interacting serine/threonine-protein kinase 2 (Homo sapiens), sequence (Q9HBH9 whole entry, looked up): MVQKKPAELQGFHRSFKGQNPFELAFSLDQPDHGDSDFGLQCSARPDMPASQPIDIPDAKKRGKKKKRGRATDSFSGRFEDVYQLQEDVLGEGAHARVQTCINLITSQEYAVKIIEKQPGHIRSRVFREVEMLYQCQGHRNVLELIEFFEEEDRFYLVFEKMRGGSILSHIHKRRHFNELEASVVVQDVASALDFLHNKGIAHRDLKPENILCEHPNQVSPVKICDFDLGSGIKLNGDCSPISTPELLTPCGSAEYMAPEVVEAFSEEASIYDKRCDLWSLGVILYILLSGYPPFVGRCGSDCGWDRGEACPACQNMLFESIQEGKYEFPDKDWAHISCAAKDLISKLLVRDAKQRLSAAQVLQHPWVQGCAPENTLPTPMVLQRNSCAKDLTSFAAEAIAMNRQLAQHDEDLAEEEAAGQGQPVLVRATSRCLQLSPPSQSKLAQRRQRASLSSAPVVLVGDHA
# [11] = target: T4, Mitogen-activated protein kinase 12 (Homo sapiens) (UniProt P53778); test: Inhibition of SAPK3 at 1 uM
# T4 sequence (whole entry): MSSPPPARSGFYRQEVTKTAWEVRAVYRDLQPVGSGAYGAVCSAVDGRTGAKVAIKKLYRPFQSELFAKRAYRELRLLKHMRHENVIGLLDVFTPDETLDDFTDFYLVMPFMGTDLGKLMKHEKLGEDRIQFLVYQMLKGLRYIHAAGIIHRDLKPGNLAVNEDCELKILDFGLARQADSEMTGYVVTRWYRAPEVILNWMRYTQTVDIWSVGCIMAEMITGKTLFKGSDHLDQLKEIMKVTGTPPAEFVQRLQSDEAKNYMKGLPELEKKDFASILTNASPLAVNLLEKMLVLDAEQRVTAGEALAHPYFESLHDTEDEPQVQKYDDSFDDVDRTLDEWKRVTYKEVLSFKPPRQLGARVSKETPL
# [12] = target: Serine/threonine-protein kinase pim-1 (Homo sapiens) (UniProt P11309); test: Inhibition of Pim-1 at 1 uM; values are per cent of control
# Serine/threonine-protein kinase pim-1 (Homo sapiens), sequence (P11309 whole entry, looked up): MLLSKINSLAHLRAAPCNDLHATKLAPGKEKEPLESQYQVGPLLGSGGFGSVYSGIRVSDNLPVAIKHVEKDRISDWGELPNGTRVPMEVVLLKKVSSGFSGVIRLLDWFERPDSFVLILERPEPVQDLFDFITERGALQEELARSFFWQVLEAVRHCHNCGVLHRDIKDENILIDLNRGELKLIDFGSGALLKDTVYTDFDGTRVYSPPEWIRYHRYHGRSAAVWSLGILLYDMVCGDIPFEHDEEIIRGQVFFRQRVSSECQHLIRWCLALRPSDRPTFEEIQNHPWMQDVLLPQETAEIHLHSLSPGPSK
# Tyrosine-protein kinase Fyn (Homo sapiens), sequence (P06241 2-537 limits assumed): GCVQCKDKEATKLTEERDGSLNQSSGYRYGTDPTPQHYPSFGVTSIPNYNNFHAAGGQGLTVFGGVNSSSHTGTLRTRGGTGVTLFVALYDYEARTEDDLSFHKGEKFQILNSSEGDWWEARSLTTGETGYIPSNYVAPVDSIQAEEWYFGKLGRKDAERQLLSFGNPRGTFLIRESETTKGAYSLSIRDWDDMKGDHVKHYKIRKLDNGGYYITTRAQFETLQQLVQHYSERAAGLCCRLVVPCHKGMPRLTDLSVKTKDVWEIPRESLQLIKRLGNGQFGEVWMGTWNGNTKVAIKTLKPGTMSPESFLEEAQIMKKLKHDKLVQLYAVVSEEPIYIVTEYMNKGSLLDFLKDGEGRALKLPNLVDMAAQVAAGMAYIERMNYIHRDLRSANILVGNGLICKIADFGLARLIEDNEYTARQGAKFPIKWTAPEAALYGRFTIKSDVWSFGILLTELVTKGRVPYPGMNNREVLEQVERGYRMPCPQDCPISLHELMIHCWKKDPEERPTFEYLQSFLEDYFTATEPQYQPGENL
inhibition [1] [%],inhibition [2] [%],residual activity [3] [%],residual activity [4] [%],residual activity [5] [%],residual activity [6] [%],residual activity [7] [%],residual activity [8] [%],residual activity [9] [%],residual activity [10] [%],inhibition [11] [%],residual activity [12] [%],Structure (SMILES)
4,14,78,85,8,47,102,101,16,101,95,93,Cc1ccc2cc(-c3n[nH]c4ccc(NC5CCN(Cc6ccccc6)CC5)cc34)[nH]c2c1
0,9,53,15,-7,27,76,105,2,52,82,91,Cc1ccc2cc(-c3n[nH]c4ccc(NC5CCNC5)cc34)[nH]c2c1 (centres undefined)
